{"source": "ChEMBL document CHEMBL1949600", "about": "“Lipophilic hydroxytyrosol esters: fatty acid conjugates for potential topical administration” (J Nat Prod, 2011)", "key": {"[1]": {"experiment": "Octanol-water partition coefficient, log Kow of the compound by HPLC analysis", "format": "physicochemical", "conditions": "read-out: log KOW", "how_it_was_run": "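Reversed-phase HPLC method for log Kow, calibrated with reference standards of known log Kow. Naphthalene (log Kow 3.3) was the most lipophilic standard. Compounds too lipophilic to be resolved were assigned a log Kow above 3.3.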"}, "[2]": {"experiment": "Percutaneous permeability through human SCE membrane in Franz diffusion cell after 12 hrs by UV-Vis spectrophotometry relative to hydroxytyrosol", "format": "ADME", "how_it_was_run": "(§1)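 Franz cells (0.75 cm² area, 4.75 mL receptor) with human stratum corneum/viable epidermis from fresh abdominal surgical skin, used within 24 h of removal. Non-occlusive, 36 ± 1 °C. Receptor sampled hourly up to 12 h, each sample replaced with fresh phase. UV-vis at each compound's λmax against calibration (0.5–25 μg/mL in EtOH). At least three cells, triplicate, mean ± SD.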"}, "[3]": {"experiment": "Percutaneous permeability through human SCE membrane in Franz diffusion cell after 12 hrs by UV-Vis spectrophotometry", "format": "ADME", "how_it_was_run": "as §1"}}, "data": [{"molecule": "CCCCCCCC/C=C\\CCCCCCCC(=O)OCCc1ccc(O)c(O)c1", "values": [{"measurement": "logP", "setting": "[1]", "result": "> 3.3"}, {"measurement": "fold change (FC)", "setting": "[2]", "result": 3.6}]}, {"molecule": "CCCCCCCC/C=C/CCCCCCCC(=O)OCCc1ccc(O)c(O)c1", "values": [{"measurement": "logP", "setting": "[1]", "result": "> 3.3"}]}, {"molecule": "CCCCC/C=C\\C/C=C\\CCCCCCCC(=O)OCCc1ccc(O)c(O)c1", "values": [{"measurement": "permeability", "setting": "[3]", "result": 60.52, "unit": "%"}, {"measurement": "logP", "setting": "[1]", "result": "> 3.3"}, {"measurement": "fold change (FC)", "setting": "[2]", "result": 2.2}]}, {"molecule": "CCCC(=O)OCCc1ccc(O)c(O)c1", "note": "[HYDROXYTYROSOL BUTANOATE]", "values": [{"measurement": "logP", "setting": "[1]", "result": 1.64}, {"measurement": "fold change (FC)", "setting": "[2]", "result": 1.8}]}, {"molecule": "CCCCCCCCCC(=O)OCCc1ccc(O)c(O)c1", "note": "[HYDROXYTYROSOL DECANOATE]", "values": [{"measurement": "permeability", "setting": "[3]", "result": 64.18, "unit": "%"}, {"measurement": "logP", "setting": "[1]", "result": "> 3.3"}, {"measurement": "fold change (FC)", "setting": "[2]", "result": 2.2}]}, {"molecule": "CCCCCCCCCCCCCCCC(=O)OCCc1ccc(O)c(O)c1", "note": "[HYDROXYTYROSOL PALMITATE]", "values": [{"measurement": "logP", "setting": "[1]", "result": "> 3.3"}, {"measurement": "fold change (FC)", "setting": "[2]", "result": 1.7}]}, {"molecule": "CCCCCCCCCCCCCCCCCC(=O)OCCc1ccc(O)c(O)c1", "note": "[HYDROXYTYROSOL STERATE]", "values": [{"measurement": "logP", "setting": "[1]", "result": "> 3.3"}, {"measurement": "fold change (FC)", "setting": "[2]", "result": 1.7}]}, {"molecule": "OCCc1ccc(O)c(O)c1", "note": "[HYDROXYTYROSOL]", "values": [{"measurement": "logP", "setting": "[1]", "result": 0.809}]}]}
